Reference: publication PMC6467724 (Journal of medicinal chemistry, 2018)

Legend:
[1] = PK and tissue distribution assay, single oral dose; type: in vivo, BALB/c mice; details: for concentration at 4 h: BALB/c, mouse, po, 25 mg/kg
[2] = Microsomal stability assay, human liver microsomes; type: in vitro ADME; details: for Clhep (hepatic clearance), Human: predicted from Clint, Qh 21 mL/min/kg
[3] = Microsomal stability assay, rat liver microsomes; type: in vitro ADME, rat (male Sprague-Dawley); details: for Clhep (hepatic clearance), Rat: predicted from Clint, Qh 70 mL/min/kg
[4] = Microsomal stability assay, mouse liver microsomes; type: in vitro ADME, mouse (male CD-1); details: for Clhep (hepatic clearance), Mouse: predicted from Clint, Qh 90 mL/min/kg
Y strain T. cruzi CYP51A [5] = test: Spectral titration; type: binding, Trypanosoma cruzi; details: 0.5 μM CYP51, inhibitor 0.1–1 μM
Method in brief: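 Y-strain T. cruzi CYP51A was expressed in E. coli and purified. It was titrated at 0.5 μM with test compound (0.1–1 μM) in 5 cm pathlength cuvettes. Difference spectra were read as Δ(A430−A411). Apparent dissociation constants came from nonlinear fits of absorbance change versus ligand concentration to the Morrison quadratic (tight-binding) equation.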

[6] = Mouse acute toxicity assay; type: in vivo; details: single oral dose 200 mg/kg, mice n=3, 48 h
L. infantum CYP51 = L. infantum CYP51 (Leishmania infantum, UniProt A2TEF2); test: Spectral titration; type: binding; details: 0.5 μM CYP51, inhibitor 0.1–1 μM
Y strain T. cruzi CYP51A [7] = test: CYP51 activity inhibition; type: biochemical, Trypanosoma cruzi; details: Figure S1
Method in brief: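 Y-strain T. cruzi CYP51A was expressed in E. coli and purified. Substrate was [3-3H]eburicol at 50 μM final and test compound at 1.1 μM final. After 60 s preincubation at 37 °C, 100 μM NADPH started the reaction. It ran 60 min, EtOAc extraction stopped it, and % inhibition was measured in triplicate, mean ± SD.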

[8] = mice, oral doses up to 200 mg/kg; cited from earlier work
[9] = Balb/c mice, single oral dose 25 mg/kg
[10] = human pooled liver microsomes 0.5 mg/mL, 1 μM test compound
[11] = rat pooled liver microsomes 0.5 mg/mL, 1 μM test compound
[12] = mouse pooled liver microsomes 0.5 mg/mL, 1 μM test compound
[13] = 4 hours after single oral 25 mg/kg, Balb/c mice, ±SEM, n=2, nd = below 0.1 μM

| Plasma life time (time until the compound becomes undetectable) [1, 9] [h] | Clint (estimated intrinsic clearance), Human [2, 10] [mL/min/kg body weight] | Clhep (hepatic clearance), Human [2] [mL/min/kg body weight] | Clhep (hepatic clearance), Rat [3] [mL/min/kg body weight] | Clint (estimated intrinsic clearance), Rat [3, 11] [mL/min/kg body weight] | Clint (estimated intrinsic clearance), Mouse [4, 12] [mL/min/kg body weight] | Clhep (hepatic clearance), Mouse [4] [mL/min/kg body weight] | Molecule | also measured |
| --- | --- | --- | --- | --- | --- | --- | --- | --- |
| 10 | 22.3 | 10.8 | 20.8 | 29.7 | 105 | 48.4 | O=C(N[C@@H](Cn1ccnc1)c1ccc(-c2ccc(F)cc2)cc1Cl)c1ccc(-c2nnc(-c3ccccn3)o2)cc1 [Compound 2, (R)-N-(1-(3-Chloro-4´-fluoro-[1,1´-biphenyl]-4-yl)-2-(1H-imidazol-1-yl)ethyl)-4-(5-(pyridin-2-yl)-1,3,4-oxadiazol-2-yl)benzamide] |  |
| <10 | 20.9 | 10.5 | 46.9 | 142 | 34.2 | 24.8 | O=C(N[C@@H](Cn1ccnc1)c1ccc(-c2ccccc2)cc1Cl)c1ccc(-c2nnc(-c3ccccc3)o2)cc1 [Compound 4, (R)-N-(1-(3-Chloro-[1,1´-biphenyl]-4-yl)-2-(1H-imidazol-1-yl)ethyl)-4-(5-phenyl-1,3,4-oxadiazol-2-yl)benzamide] | Plasma Cp, max ([1]; Balb/c mice, single oral dose 25 mg/kg, nd = below 0.1 μM (detection limit)): 28 µM |
| <16 | 21.2 | 10.6 | 45.6 | 131 | 220 | 63.9 | [2H]c1c([2H])c([2H])c(-c2ccc([C@H](Cn3ccnc3)NC(=O)c3ccc(-c4nnc(-c5ccccc5)o4)cc3)c(Cl)c2)c([2H])c1[2H] [Compound 5, (R)-N-(1-(3-Chloro-[1,1´-biphenyl]-4-yl-2´,3´,4´,5´,6´-d5)-2-(1H-imidazol-1-yl)ethyl)-4-(5-phenyl-1,3,4-oxadiazol-2-yl)benzamide] | concentration at 4 h ([1]; blood): 4 ± 2 µM; concentration at 4 h ([1]; brain): 0.2 µM; concentration at 4 h ([1]; heart): 3 ± 0.5 µM; concentration at 4 h ([1]; lung): 26 ± 4 µM; Cp,max, fold lower (vs compound 4) ([1]; single oral 25 mg/kg): 2 fold |
|  | 11.6 | 7.46 | 31.7 | 58.1 | 127 | 52.6 | CS(=O)(=O)c1ccc(-c2ccc([C@H](Cn3ccnc3)NC(=O)c3ccc(-c4nnc(-c5ccccc5)o4)cc3)c(Cl)c2)cc1 [Compound 6, (R)-N-(1-(3-Chloro-4´-(methylsulfonyl)-[1,1´-biphenyl]-4-yl)-2-(1H-imidazol-1-yl)ethyl)-4-(5-phenyl-1,3,4-oxadiazol-2-yl)benzamide] | Oral bioavailability ([1]; single oral 25 mg/kg, no trace in plasma or tissues except intestine): not orally bioavailable |
|  | 16.5 | 9.24 | 33.5 | 64.3 | 87.7 | 44.4 | O=C(N[C@@H](Cn1ccnc1)c1ccc(Cl)cc1Cl)c1ccc(-c2nnc(-c3ccc(OCC(F)(F)F)cc3F)o2)cc1 [Compound 8, (R)-N-(1-(2,4-Dichlorophenyl)-2-(1H-imidazol-1-yl)ethyl)-4-(5-(2-fluoro-4-(2,2,2-trifluoroethoxy)phenyl)-1,3,4-oxadiazol-2-yl)benzamide] |  |
|  | 13.9 | 8.35 | 23.6 | 35.5 | 59.8 | 35.9 | O=C(N[C@@H](Cn1ccnc1)c1ccc(-c2ccc(F)cc2)cc1Cl)c1ccc(-c2nnc(-c3ccccc3)o2)cc1 [VFV-Cl, (R)-N-(1-(3-Chloro-4´-fluoro-[1,1´-biphenyl]-4-yl)-2-(1H-imidazol-1-yl)ethyl)-4-(5-phenyl-1,3,4-oxadiazol-2-yl)benzamide] | Increase of concentrations in tissues at 50 mg/kg ([1]; 50 mg/kg vs 25 mg/kg, data not shown): about 1.5 fold; Metabolism ([M+34] metabolite) when extracted from mice plasma ([1]; 3 and 10 h after single oral 25 mg/kg, HPLC (Figure 4)): almost no metabolism |

The remaining lines, values behind:

| Molecule | Plasma life time (time until the compound becomes undetectable) [1, 9] [h] | Clint (estimated intrinsic clearance), Human [2, 10] [mL/min/kg body weight] | Clhep (hepatic clearance), Human [2] [mL/min/kg body weight] | Clhep (hepatic clearance), Rat [3] [mL/min/kg body weight] | Clint (estimated intrinsic clearance), Rat [3, 11] [mL/min/kg body weight] | Clint (estimated intrinsic clearance), Mouse [4, 12] [mL/min/kg body weight] | Clhep (hepatic clearance), Mouse [4] [mL/min/kg body weight] | also measured |
| --- | --- | --- | --- | --- | --- | --- | --- | --- |
| O=C(N[C@@H](Cn1ccnc1)c1c(F)cc(-c2ccc(F)cc2)cc1F)c1ccc(-c2nnc(-c3ccccc3)o2)cc1 [Compound 7, (R)-N-(2-(1H-Imidazol-1-yl)-1-(3,4´,5-trifluoro-[1,1′-biphenyl]-4-yl)ethyl)-4-(5-phenyl-1,3,4-oxadiazol-2-yl)benzamide] | >24 | 19.4 | 10.1 | 31.1 | 55.8 | 237 | 65.2 | Apparent binding affinity to Y strain T. cruzi CYP51A (Y strain T. cruzi CYP51A [5]): low nanomolar concentration range; Acute toxicity, clinical observation [6]: No detectable side effects; Apparent binding affinity to L. infantum CYP51 (L. infantum CYP51): low nanomolar concentration range; Inhibition of Y strain T. cruzi CYP51A enzymatic activity (Y strain T. cruzi CYP51A [7]): completely inhibited |
| O=C(N[C@@H](Cn1ccnc1)c1ccc(Cl)cc1Cl)c1ccc(-c2nnc(-c3ccc(F)c(F)c3)o2)cc1 [Compound 9, (R)-N-(1-(2,4-Dichlorophenyl)-2-(1H-imidazol-1-yl)ethyl)-4-(5-(3,4-difluorophenyl)-1,3,4-oxadiazol-2-yl)benzamide] |  | 7.53 | 5.54 | 21.4 | 30.9 | 55.8 | 34.5 | Apparent binding affinity to Y strain T. cruzi CYP51A (Y strain T. cruzi CYP51A [5]): low nanomolar concentration range; Acute toxicity, clinical observation [6]: No detectable side effects; Apparent binding affinity to L. infantum CYP51 (L. infantum CYP51): low nanomolar concentration range; Inhibition of Y strain T. cruzi CYP51A enzymatic activity (Y strain T. cruzi CYP51A [7]): stronger potency |
| O=C(N[C@@H](Cn1ccnc1)c1ccc(-c2ccc(F)cc2)cc1F)c1ccc(-c2nnc(-c3ccccc3)o2)cc1 [VFV, (R)-N-(1-(3,4′-difluoro-[1,1′-biphenyl]-4-yl)-2-(1H-imidazol-1-yl)ethyl)-4-(5-phenyl-1,3,4-oxadiazol-2-yl)benzamide, reference compound] | >24 | 29.9 | 12.3 | 14.2 | 17.7 | 145 | 55.6 | Acute toxicity [8]: no acute toxicity |
| O=C(N[C@@H](Cn1ccnc1)c1ccc(Cl)cc1Cl)c1ccc(-c2nnc(-c3ccccc3)o2)cc1 [VNI, (R)-N-(1-(2,4-dichlorophenyl)-2-(1H-imidazol-1-yl)ethyl)-4-(5-phenyl-1,3,4-oxadiazol-2-yl)benzamide] |  |  |  |  |  |  |  | Acute toxicity [8]: no acute toxicity |
| (R)-N-(1-(3-Chloro-4´-(trifluoromethyl)-[1,1´-biphenyl]-4-yl)-2-(1H-imidazol-1-yl)ethyl)-4-(5-(pyridin-4-yl)-1,3,4-oxadiazol-2-yl)benzamide [Compound 3] |  | 23.5 | 11.1 | 29.9 | 52.3 | 99.0 | 47.1 | Tissue distribution, Heart [1, 13]: 0.1 µM; Tissue distribution, Liver [1, 13]: 0.4 µM; Tissue distribution, Lung [1, 13]: 1 ± 1 µM; t½ (in vitro half-life), Human [2, 10]: 53 min; t½ (in vitro half-life), Rat [3, 11]: 54 min; t½ (in vitro half-life), Mouse [4, 12]: 55 min |
